Assay results reported in publication PMC10765384 (Bioorganic chemistry, 2023).
Read-outs that look alike come from different tables or passages of the source.

Experiments:
[1] = system: HBV DNA replication in HepAD38 cells; test: Anti-HBV activity, 7-day assay in HepAD38 cells; type: cell-based, hepatitis B virus; details: for EC50: read-out: Anti-HBV activity EC50; for EC90: read-out: Anti-HBV activity EC90
[2] = Liver microsome stability, mouse; type: in vitro ADME
Outline: (§1)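 Test compound (1 μM), alone or with ritonavir at 0.3, 1 or 3 μM, was incubated with 1 mg/mL mouse or human liver microsomes in 100 mM potassium phosphate pH 7.4 with 5 mM MgCl2. NADPH (final 1 mM) started the reaction at 37°C. Aliquots at 0–90 min were quenched in ice-cold methanol, centrifuged, diluted 1:1 with water, and analysed by LC-MS/MS. Propranolol was the positive control.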

CYP 3A4 = CYP 3A4 (Homo sapiens, UniProt P08684); test: CYP inhibition in human liver microsomes; type: in vitro ADME; details: for CYP Inhibition (% at 10 μM) 3A4-M: midazolam substrate; for CYP Inhibition (% at 10 μM) 3A4-T: testosterone substrate
Chain of CYP 3A4 (P08684 whole entry): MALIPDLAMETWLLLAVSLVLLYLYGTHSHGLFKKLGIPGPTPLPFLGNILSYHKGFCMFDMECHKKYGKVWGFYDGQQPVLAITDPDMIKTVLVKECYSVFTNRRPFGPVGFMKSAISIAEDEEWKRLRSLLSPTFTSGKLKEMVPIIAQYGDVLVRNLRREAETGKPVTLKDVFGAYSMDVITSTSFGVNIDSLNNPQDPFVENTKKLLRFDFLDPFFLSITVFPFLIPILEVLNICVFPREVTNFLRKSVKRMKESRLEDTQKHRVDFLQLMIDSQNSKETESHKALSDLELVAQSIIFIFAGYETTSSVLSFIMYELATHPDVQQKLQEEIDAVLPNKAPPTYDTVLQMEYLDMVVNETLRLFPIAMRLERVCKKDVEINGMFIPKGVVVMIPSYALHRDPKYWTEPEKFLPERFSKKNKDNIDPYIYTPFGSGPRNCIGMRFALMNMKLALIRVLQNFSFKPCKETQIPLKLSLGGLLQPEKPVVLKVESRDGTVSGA

[3] = Cytotoxicity, CellTiter 96 assay in HepG2 cells; type: cell-based, human; details: human, hepatocellular carcinoma (HepG2) cells
Outline: (§2)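 Colorimetric non-radioactive cell proliferation read-out (CellTiter 96). CC50 is the test compound concentration that inhibited cell growth by 50%.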

CYP 2B6 = target: T1, CYP 2B6 (Homo sapiens, UniProt P20813); test: CYP inhibition in human liver microsomes; type: in vitro ADME
T1 sequence (P20813 1-491): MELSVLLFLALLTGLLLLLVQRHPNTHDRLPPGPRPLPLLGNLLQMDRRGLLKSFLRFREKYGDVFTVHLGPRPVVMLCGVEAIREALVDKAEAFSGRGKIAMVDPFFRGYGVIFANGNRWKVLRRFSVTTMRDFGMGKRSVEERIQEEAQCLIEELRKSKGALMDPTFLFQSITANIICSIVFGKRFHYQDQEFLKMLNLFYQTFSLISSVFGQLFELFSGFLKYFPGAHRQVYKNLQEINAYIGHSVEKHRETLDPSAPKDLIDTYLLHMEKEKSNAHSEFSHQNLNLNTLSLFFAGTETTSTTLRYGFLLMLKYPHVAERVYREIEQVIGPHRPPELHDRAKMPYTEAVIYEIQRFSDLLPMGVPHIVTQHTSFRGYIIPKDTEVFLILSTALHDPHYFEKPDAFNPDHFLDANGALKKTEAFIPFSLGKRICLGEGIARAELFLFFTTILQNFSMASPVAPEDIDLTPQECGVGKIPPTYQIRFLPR

[4] = Cytotoxicity, CellTiter 96 assay in Vero cells; type: cell-based, African green monkey; details: African green monkey, kidney (Vero) cells
Outline: as §2

CYP 2C19 = CYP 2C19 (Homo sapiens, UniProt P33261); test: CYP inhibition in human liver microsomes; type: in vitro ADME
Chain of CYP 2C19 (P33261 whole entry): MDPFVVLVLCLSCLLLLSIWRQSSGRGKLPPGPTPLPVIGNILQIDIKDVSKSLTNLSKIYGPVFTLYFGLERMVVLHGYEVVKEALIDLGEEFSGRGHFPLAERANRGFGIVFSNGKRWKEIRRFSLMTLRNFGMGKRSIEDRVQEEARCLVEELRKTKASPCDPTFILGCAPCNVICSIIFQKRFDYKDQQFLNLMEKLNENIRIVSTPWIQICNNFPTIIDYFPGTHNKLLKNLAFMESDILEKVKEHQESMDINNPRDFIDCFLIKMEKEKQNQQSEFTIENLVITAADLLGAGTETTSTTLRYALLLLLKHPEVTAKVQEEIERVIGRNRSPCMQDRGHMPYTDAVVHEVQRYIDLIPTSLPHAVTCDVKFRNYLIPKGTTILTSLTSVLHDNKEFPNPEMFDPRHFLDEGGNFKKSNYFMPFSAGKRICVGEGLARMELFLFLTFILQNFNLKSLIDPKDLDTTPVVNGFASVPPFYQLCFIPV

CYP 2D6 = CYP 2D6 (Homo sapiens, UniProt P10635); test: CYP inhibition in human liver microsomes; type: in vitro ADME
Chain of CYP 2D6 (P10635 whole entry): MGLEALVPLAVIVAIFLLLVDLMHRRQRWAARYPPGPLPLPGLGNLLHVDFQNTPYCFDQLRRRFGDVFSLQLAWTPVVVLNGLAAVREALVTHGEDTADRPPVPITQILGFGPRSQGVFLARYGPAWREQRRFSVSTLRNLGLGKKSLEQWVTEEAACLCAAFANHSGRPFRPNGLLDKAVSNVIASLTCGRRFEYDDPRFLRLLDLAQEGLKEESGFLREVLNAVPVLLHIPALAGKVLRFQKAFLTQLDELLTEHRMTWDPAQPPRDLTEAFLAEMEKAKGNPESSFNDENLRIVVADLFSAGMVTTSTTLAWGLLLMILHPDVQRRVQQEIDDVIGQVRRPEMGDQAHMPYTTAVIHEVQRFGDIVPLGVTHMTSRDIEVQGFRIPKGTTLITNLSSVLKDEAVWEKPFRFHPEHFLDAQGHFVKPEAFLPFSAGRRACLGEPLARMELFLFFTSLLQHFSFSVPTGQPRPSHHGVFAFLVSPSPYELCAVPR

[5] = Cell permeability across Caco-2 cell monolayer; type: in vitro ADME; details: human
Outline: (§3)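 Bidirectional transport of 2 μM test compound across Caco-2 monolayers at pH 7.4, in duplicate, with final DMSO below 1%. Plates were held 2 hr at 37°C, 5% CO2, saturated humidity, without shaking. Starting, donor and receiver solutions were analysed by LC/MS/MS. Lucifer yellow rejection after transport checked monolayer integrity.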

[6] = Cytotoxicity, CellTiter 96 assay in CEM cells; type: cell-based, human; details: human, T lymphoblast (CEM) cells
Outline: as §2

CYP 2C8 = target: T2, CYP 2C8 (Homo sapiens, UniProt P10632); test: CYP inhibition in human liver microsomes; type: in vitro ADME
T2 sequence (P10632 1-490): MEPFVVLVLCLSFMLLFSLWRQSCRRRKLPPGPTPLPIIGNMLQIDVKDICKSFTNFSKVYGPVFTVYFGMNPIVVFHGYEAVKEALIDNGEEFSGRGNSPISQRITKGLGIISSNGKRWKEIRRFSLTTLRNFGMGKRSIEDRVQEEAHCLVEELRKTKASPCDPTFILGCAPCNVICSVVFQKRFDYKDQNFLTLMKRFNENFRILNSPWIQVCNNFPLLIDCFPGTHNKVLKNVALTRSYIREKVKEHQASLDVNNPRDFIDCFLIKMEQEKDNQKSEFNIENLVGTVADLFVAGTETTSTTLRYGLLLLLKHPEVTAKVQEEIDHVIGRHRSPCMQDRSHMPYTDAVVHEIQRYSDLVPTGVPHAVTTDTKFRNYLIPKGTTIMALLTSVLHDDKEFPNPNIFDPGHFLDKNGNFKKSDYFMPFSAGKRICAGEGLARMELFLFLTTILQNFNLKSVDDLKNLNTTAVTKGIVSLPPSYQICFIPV

[7] = Cytotoxicity, CellTiter 96 assay in PBM cells; type: cell-based, human; details: human, peripheral blood mononuclear (PBM) cells
Outline: as §2

[8] = Liver microsome stability, human; type: in vitro ADME
Outline: as §1

CYP 2C9 = CYP 2C9 (Homo sapiens, UniProt P11712); test: CYP inhibition in human liver microsomes; type: in vitro ADME
Chain of CYP 2C9 (P11712 whole entry): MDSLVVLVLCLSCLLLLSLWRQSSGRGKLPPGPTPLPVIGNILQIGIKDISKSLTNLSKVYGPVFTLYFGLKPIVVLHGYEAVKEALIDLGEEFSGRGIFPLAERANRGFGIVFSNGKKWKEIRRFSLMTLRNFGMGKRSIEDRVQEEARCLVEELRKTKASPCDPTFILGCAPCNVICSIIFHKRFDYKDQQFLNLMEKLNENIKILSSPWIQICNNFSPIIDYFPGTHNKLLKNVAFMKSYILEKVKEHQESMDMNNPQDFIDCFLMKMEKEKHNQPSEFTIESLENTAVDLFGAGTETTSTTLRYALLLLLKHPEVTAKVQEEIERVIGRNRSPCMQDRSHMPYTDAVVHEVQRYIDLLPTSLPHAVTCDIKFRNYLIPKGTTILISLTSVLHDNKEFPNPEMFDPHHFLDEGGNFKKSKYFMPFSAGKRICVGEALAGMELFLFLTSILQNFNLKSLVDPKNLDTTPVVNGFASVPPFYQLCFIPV

CYP 1A2 = target: T3, CYP 1A2 (Homo sapiens, UniProt P05177); test: CYP inhibition in human liver microsomes; type: in vitro ADME
T3 sequence (P05177 1-516): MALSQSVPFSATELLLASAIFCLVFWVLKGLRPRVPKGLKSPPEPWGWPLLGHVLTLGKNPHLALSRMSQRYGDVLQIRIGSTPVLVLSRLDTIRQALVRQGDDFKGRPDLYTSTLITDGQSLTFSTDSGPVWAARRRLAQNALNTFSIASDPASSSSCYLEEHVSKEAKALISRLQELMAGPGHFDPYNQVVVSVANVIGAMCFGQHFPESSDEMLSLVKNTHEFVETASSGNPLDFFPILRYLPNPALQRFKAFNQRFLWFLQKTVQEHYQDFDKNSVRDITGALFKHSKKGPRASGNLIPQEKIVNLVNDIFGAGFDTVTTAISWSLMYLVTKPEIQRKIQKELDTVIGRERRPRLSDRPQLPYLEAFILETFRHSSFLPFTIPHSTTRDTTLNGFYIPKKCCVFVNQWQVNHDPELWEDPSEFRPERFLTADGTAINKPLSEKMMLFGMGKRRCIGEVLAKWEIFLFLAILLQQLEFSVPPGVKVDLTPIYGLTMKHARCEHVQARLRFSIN
Outline: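 Known CYP450 probe substrates were incubated with human liver microsomes (0.05–0.2 mg/mL), 1 mM NADPH, 100 mM potassium phosphate pH 7.4 and 3 mM MgCl2 at 37°C, with or without 10 μM test compound, in duplicate. Reactions were quenched with a solution containing internal standards. Each substrate's signature metabolite was quantified by LC/MS/MS.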

HBV = details: humanized mouse model, in combination with entecavir; ref [7],[8]; cited from earlier work
[9] = system: human hepatocellular carcinoma (HepG2) cells; test: Cytotoxicity, CellTiter 96 assay in HepG2 cells; type: cell-based; details: read-out: Cytotoxicity CC50 HepG2; HepG2 cells
Outline: as §2

hERG = hERG (Homo sapiens, UniProt Q12809); test: hERG inhibition, automated patch clamp in CHO cells; type: cell-based; details: room temperature
Chain of hERG (Q12809 whole entry): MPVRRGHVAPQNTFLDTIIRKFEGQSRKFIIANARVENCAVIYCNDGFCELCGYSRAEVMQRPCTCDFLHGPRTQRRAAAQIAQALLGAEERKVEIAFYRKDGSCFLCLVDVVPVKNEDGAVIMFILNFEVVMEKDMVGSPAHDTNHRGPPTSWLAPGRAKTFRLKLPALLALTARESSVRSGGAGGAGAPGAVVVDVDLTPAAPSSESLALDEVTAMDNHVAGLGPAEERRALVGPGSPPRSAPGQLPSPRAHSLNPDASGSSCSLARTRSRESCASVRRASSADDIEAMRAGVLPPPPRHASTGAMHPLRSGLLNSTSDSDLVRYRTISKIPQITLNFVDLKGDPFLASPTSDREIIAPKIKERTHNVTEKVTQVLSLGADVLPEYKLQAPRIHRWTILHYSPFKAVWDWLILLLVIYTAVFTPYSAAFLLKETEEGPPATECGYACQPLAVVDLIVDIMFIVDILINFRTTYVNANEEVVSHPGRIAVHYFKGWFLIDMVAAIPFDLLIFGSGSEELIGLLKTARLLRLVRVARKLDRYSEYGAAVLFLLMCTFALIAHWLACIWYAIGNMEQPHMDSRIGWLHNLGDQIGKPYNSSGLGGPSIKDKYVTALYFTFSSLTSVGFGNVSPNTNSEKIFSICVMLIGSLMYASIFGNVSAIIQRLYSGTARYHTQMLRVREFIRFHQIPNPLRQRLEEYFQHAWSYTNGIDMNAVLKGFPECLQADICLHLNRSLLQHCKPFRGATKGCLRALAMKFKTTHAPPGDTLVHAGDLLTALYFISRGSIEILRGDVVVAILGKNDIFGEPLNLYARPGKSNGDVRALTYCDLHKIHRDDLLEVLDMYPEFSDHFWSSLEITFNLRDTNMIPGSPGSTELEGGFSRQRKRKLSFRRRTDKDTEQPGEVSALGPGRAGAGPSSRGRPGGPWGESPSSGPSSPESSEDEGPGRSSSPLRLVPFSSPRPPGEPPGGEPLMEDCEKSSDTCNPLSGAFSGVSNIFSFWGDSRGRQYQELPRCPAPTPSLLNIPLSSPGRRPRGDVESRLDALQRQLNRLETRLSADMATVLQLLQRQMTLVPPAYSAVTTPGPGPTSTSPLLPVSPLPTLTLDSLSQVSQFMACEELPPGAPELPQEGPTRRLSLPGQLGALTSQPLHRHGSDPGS
Outline: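 Test article was applied at concentrations up to 10 μM, with n ≥ 3 per compound.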

[10] = system: African green monkey kidney (Vero) cells; test: Cytotoxicity, CellTiter 96 assay in Vero cells; type: cell-based; details: read-out: Cytotoxicity CC50 Vero; Vero cells
Outline: as §2

Formation of glutathione = type: in vitro ADME; details: human liver microsomes 1 mg/mL, 1 mM GSH, 60 min, 37°C
Caco-2 cell monolayer = test: Cell permeability across Caco-2 cell monolayer; type: in vitro ADME
Outline: as §3

[11] = system: human T lymphoblast (CEM) cells; test: Cytotoxicity, CellTiter 96 assay in CEM cells; type: cell-based; details: read-out: Cytotoxicity CC50 CEM; CEM cells
Outline: as §2

[12] = system: human peripheral blood mononuclear (PBM) cells; test: Cytotoxicity, CellTiter 96 assay in PBM cells; type: cell-based; details: read-out: Cytotoxicity CC50 PBM; PBM cells
Outline: as §2

[13] = Hepatitis B virus, HePAD38, 168 h
[14] = HepAD38 cells, 7-day assay, HBV DNA

C#CCn1c(C)c(C(=O)C(=O)NC(C)(C)C#C)c(C)c1C(=O)Nc1ccc(F)c(F)c1 [Compound 10a, N-(3,4-Difluorophenyl)-3,5-dimethyl-4-(2-((2-methylbut-3-yn-2-yl)amino)-2-oxoacetyl)-1-(prop-2-yn-1-yl)-1H-pyrrole-2-carboxamide]
EC50 [1, 13]: 0.02 ± 0.03 nM | EC90 [1, 13]: 0.0016 ± 0.0008 µM | fold improvement of half-life on co-incubation with ritonavir ([2]; mouse liver microsomes, ritonavir at ratios up to 1/3): 45 fold | half-life at 1 μM ([2]; mouse, mouse liver microsomes, pH 7.4): 2.4 min | CYP Inhibition (% at 10 μM) 3A4-M (CYP 3A4): 40% | CYP Inhibition (% at 10 μM) 3A4-T (CYP 3A4): 40% | CC50 [3]: > 100 µM | CYP Inhibition (% at 10 μM) 2B6 (CYP 2B6): 5% | CC50 [4]: > 100 µM | CYP Inhibition (% at 10 μM) 2C19 (CYP 2C19): 34% | CYP Inhibition (% at 10 μM) 2D6 (CYP 2D6): 8% | Papp A→B at 2 h, 2 μM ([5]; Caco-2, pH 7.4): 33.5 ×10⁻⁶ cm/s | Papp B→A at 2 h, 2 μM ([5]; Caco-2, pH 7.4): 10.9 ×10⁻⁶ cm/s | recovery at 2 h, 2 μM ([5]; Caco-2, pH 7.4, Mean Recovery % A-B, Caco-2, A-B): 100% | recovery at 2 h, 2 μM ([5]; Caco-2, pH 7.4, Mean Recovery % B-A, Caco-2, B-A): 74.6% | CC50 [6]: > 100 µM | CYP Inhibition (% at 10 μM) 2C8 (CYP 2C8): 95% | CC50 [7]: > 100 µM | fold improvement of half-life on co-incubation with ritonavir ([8]; human liver microsomes, ritonavir at ratios up to 1/3): two-fold | half-life at 1 μM ([8]; human, human liver microsomes, pH 7.4): 9 min | CYP Inhibition (% at 10 μM) 2C9 (CYP 2C9): 40% | CYP Inhibition (% at 10 μM) 1A2 (CYP 1A2): 9%

C#CCNC(=O)C(=O)c1c(C)c(C(=O)Nc2ccc(F)c(F)c2)n(C)c1C [GLP-26, reference compound]
EC50 [1, 14]: 4.6 ± 2 nM | EC90 [1, 14]: 0.0168 ± 0.0071 µM | Liver microsome stability t1/2 Mouse ([2]; mouse liver microsomes 1 mg/mL, compound alone): 41 min | CYP Inhibition (% at 10 μM) 3A4-M (CYP 3A4): −7.2% | CYP Inhibition (% at 10 μM) 3A4-T (CYP 3A4): 8.3% | antiviral response (HBV): sustained antiviral response up to 12 weeks post treatment | CC50 [9]: > 100 µM | hERG % Inhibition at 10 μM (hERG): 46.6% | CYP Inhibition (% at 10 μM) 2B6 (CYP 2B6): −1.6% | CC50 [10]: 46 ± 30 µM | GSH % Reactive metabolites at 25 μM (Formation of glutathione): 0.8% | CYP Inhibition (% at 10 μM) 2C19 (CYP 2C19): 15.9% | CYP Inhibition (% at 10 μM) 2D6 (CYP 2D6): 9.5% | Permeability A-B (Caco-2 cell monolayer; Caco-2, 2 μM, pH 7.4, 2 hr, A-B): 23.5 10^−6 cm/s | Permeability B-A (Caco-2 cell monolayer; Caco-2, 2 μM, pH 7.4, 2 hr, B-A): 22.8 10^−6 cm/s | Mean Recovery % A-B (Caco-2 cell monolayer; Caco-2, A-B): 86.3% | Mean Recovery % B-A (Caco-2 cell monolayer; Caco-2, B-A): 98.7% | CC50 [11]: > 100 µM | CYP Inhibition (% at 10 μM) 2C8 (CYP 2C8): 54% | CC50 [12]: > 100 µM | Liver microsome stability t1/2 Human ([8]; human liver microsomes 1 mg/mL, compound alone): >60 min | CYP Inhibition (% at 10 μM) 2C9 (CYP 2C9): 11.7% | CYP Inhibition (% at 10 μM) 1A2 (CYP 1A2): −9.6%
